{
  "source": "ChEMBL document CHEMBL1671644",
  "about": "“Inhibition of human immunodeficiency virus type 1 infection by the candidate microbicide dapivirine, a nonnucleoside reverse transcriptase inhibitor” (Antimicrob Agents Chemother, 2009)",
  "key": {"[1]": {"test_system": "Human immunodeficiency virus 1", "assay": "Antiviral activity against HIV-1 subtype B V022814 infected in human MT4 cells assessed as inhibition of viral replication relative to HIV-1 3B", "assay_type": "functional", "in_short": "(§1)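 MT-4 cells (3 x 10^4/well) infected with site-directed mutants or recombinant clinical isolates (200 TCID50/well) with drug, cultured 3 to 5 days. Viability read by MTT colorimetric antivirogram assay. IC50 by nonlinear regression; fold change = IC50 for the test isolate / IC50 for wild-type HIV-1 IIIB tested in parallel (mean or median).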"}, "[2]": {"test_system": "Human immunodeficiency virus 1", "assay": "Antiviral activity against HIV-1 Bal infected in human PM1 cells assessed as inhibition of transmission of virus to premissive T cells at 100 nM"}, "[3]": {"test_system": "Human immunodeficiency virus 1", "assay": "Antiviral activity against HIV-1 subtype H V022827 harboring NNRTI V179I mutant infected in human MT4 cells assessed as inhibition of viral replication relative to HIV-1 3B", "assay_type": "functional", "in_short": "as §1"}, "[4]": {"test_system": "Human immunodeficiency virus 1", "assay": "Antiviral activity against HIV-1 subtype CRF01_AE V022820 infected in human MT4 cells assessed as inhibition of viral replication relative to HIV-1 3B", "assay_type": "functional", "in_short": "as §1"}, "[5]": {"test_system": "Human immunodeficiency virus 1", "assay": "Antiviral activity against HIV-1 Bal infected in 24 hrs 100 to 1000 nM compound pretreated human ectocervical explant tissue assessed as prolonged inhibition of viral infection post compound removal measured after 6 days post compound removal", "assay_type": "functional", "in_short": "(§2)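 Ectocervical explants were exposed to drug (0.01–10 µM) for 2 or 24 h at 37°C and washed. They received HIV-1BaL (2 h) on day 0, 2, 4 or 6 after drug removal, with no drug present. Read-outs at 10 days post-exposure: explant p24 ELISA, tissue proviral DNA by qPCR, and p24 in migratory cell–PM-1 cocultures. Three donors (2 h) or two donors (24 h), triplicate.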"}, "[6]": {"test_system": "Human immunodeficiency virus 1", "assay": "Antiviral activity against HIV-1 Bal infected in 2 hrs 1000 nM compound pretreated human ectocervical explant tissue assessed as prolonged inhibition of viral infection post compound removal measured after 2 days post compound removal", "assay_type": "functional", "in_short": "as §2"}, "[7]": {"assay": "Toxicity against human Ectocervical tissue explants at 0.0001 to 100 uM after 24 hrs by MTT assay", "in_short": "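Uninfected ectocervical explants were exposed to drug for 2 or 24 h. Viability was measured by MTT reduction per milligram of tissue relative to unexposed explants, either immediately or after overnight culture. Three or four donors, triplicate.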"}, "[8]": {"test_system": "Human immunodeficiency virus 1", "assay": "Antiviral activity against HIV-1 SF162 infected in hu-SCID mouse assessed as protection from viral infection at 22.5 uM", "assay_type": "functional", "conditions": "Human immunodeficiency virus 1, SF162 ISOLATE"}, "[9]": {"test_system": "Human immunodeficiency virus 1", "assay": "Antiviral activity against HIV-1 3B infected in human MT4 cells after 3 to 5 days by MTT assay", "conditions": "Human immunodeficiency virus 1, 3B, MT4, 72 to 120 h"}, "[10]": {"test_system": "Human immunodeficiency virus 1", "assay": "Antiviral activity against HIV-1 Bal infected in human PM1 cells assessed as inhibition of transmission of virus to premissive T cells", "assay_type": "functional, organism-based", "conditions": "Human immunodeficiency virus 1, Bal", "in_short": "(§3)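 Explants were pretreated with drug for 1 h, then exposed to HIV-1BaL for 2 h with drug present and washed. Cells that migrated out overnight were washed and cocultured with PM-1 cells (4 x 10^4/well) for about 10 days. Transfer was read as p24 by ELISA in coculture supernatant (detection limit 300 pg/ml). Two donors, triplicate.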"}, "[11]": {"test_system": "Human immunodeficiency virus 1", "assay": "Antiviral activity against HIV-1 subtype CRF01_AE V022822 infected in human MT4 cells assessed as inhibition of viral replication relative to HIV-1 3B", "assay_type": "functional", "in_short": "as §1"}, "[12]": {"test_system": "Human immunodeficiency virus 1", "assay": "Antiviral activity against HIV-1 subtype CRF02_AG V022830 infected in human MT4 cells assessed as inhibition of viral replication relative to HIV-1 3B", "assay_type": "functional", "in_short": "as §1"}, "[13]": {"test_system": "Human immunodeficiency virus 1", "assay": "Antiviral activity against HIV-1 SM026 harboring NNTRI 103N and 181C mutant infected in human MT4 cells assessed as inhibition of viral replication relative to HIV-1 3B", "assay_type": "functional", "in_short": "as §1"}, "[14]": {"assay": "Selectivity index, ratio of CC50 for human PM1 cells to IC50 for HIV-1 Bal", "assay_type": "functional", "in_short": "(§4)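 Selectivity index is CC50/IC50, using values determined in the same time period. CC50 was measured by MTT for TZM-bl and PM-1 cells and by trypan blue exclusion after 14 days for macrophages. Both were fitted by nonlinear regression.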"}, "[15]": {"test_system": "Human immunodeficiency virus 1", "assay": "Antiviral activity against HIV-1 subtype C V022829 infected in human MT4 cells assessed as inhibition of viral replication relative to HIV-1 3B", "assay_type": "functional", "in_short": "as §1"}, "[16]": {"test_system": "Human immunodeficiency virus 1", "assay": "Antiviral activity against HIV-1 subtype CRF02_AG V022808 infected in human MT4 cells assessed as inhibition of viral replication relative to HIV-1 3B", "assay_type": "functional", "in_short": "as §1"}, "[17]": {"test_system": "Human immunodeficiency virus 1", "assay": "Antiviral activity against HIV-1 Bal infected in human TZM-bl cells after 24 hrs by luciferase reporter gene assay", "assay_type": "functional, organism-based", "conditions": "Human immunodeficiency virus 1, Bal", "in_short": "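TZM-bl cells (5 x 10^4/well), cultured overnight, pretreated with drug 1 h, then infected with HIV-1 BaL (200 TCID50/ml). After 24 h, cells washed and lysed and luciferase read. Drug-treated wells compared with untreated controls; IC50 (infection at 50% of drug-free control) by nonlinear regression.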"}, "[18]": {"test_system": "Human immunodeficiency virus 1", "assay": "Antiviral activity against HIV-1 subtype B V022809 infected in human MT4 cells assessed as inhibition of viral replication relative to HIV-1 3B", "assay_type": "functional", "in_short": "as §1"}, "[19]": {"assay": "Selectivity index, ratio of CC50 for human TZM-bl cells to IC50 for HIV-1 3B", "assay_type": "functional", "in_short": "as §4"}, "[20]": {"test_system": "Human immunodeficiency virus 1", "assay": "Antiviral activity against HIV-1 subtype D V022832 infected in human MT4 cells assessed as inhibition of viral replication relative to HIV-1 3B", "assay_type": "functional", "in_short": "as §1"}, "[21]": {"test_system": "Human immunodeficiency virus 1", "assay": "Antiviral activity against HIV-1 SM030 harboring NNTRI 100I mutant infected in human MT4 cells assessed as inhibition of viral replication relative to HIV-1 3B", "assay_type": "functional", "in_short": "as §1"}, "[22]": {"test_system": "Human immunodeficiency virus 1", "assay": "Antiviral activity against HIV-1 Bal infected in 24 hrs 100 to 1000 nM compound pretreated human ectocervical explant tissue assessed as prolonged inhibition of viral infection post compound removal measured after 4 days post compound removal", "assay_type": "functional", "in_short": "as §2"}, "[23]": {"test_system": "Human immunodeficiency virus 1", "assay": "Antiviral activity against HIV-1 3B infected in human TZM-bl cells after 24 hrs by luciferase reporter assay", "conditions": "Human immunodeficiency virus 1, 3B"}, "[24]": {"test_system": "Human immunodeficiency virus 1", "assay": "Antiviral activity against HIV-1 subtype B V022811 infected in human MT4 cells assessed as inhibition of viral replication relative to HIV-1 3B", "assay_type": "functional", "in_short": "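Recombinant clinical HIV-1 isolates (200 TCID50/well) were tested in MT-4 cells (3 x 10^4/well) over 3–5 days, with an MTT viability read-out. IC50 was fitted by nonlinear regression. Fold change is the isolate IC50 divided by the HIV-1IIIB IC50, tested in parallel.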"}, "[25]": {"test_system": "Human immunodeficiency virus 1", "assay": "Antiviral activity against HIV-1 Bal infected in human cervical tissue explants assessed as inhibition of dissemination of virus via migratory cells after 2 hrs", "assay_type": "functional, organism-based", "in_short": "as §3"}, "[26]": {"test_system": "Human immunodeficiency virus 1", "assay": "Antiviral activity against HIV-1 SM024 harboring NNTRI 190A mutant infected in human MT4 cells assessed as inhibition of viral replication relative to HIV-1 3B", "assay_type": "functional", "in_short": "as §1"}},
  "note": "Active and inactive are the calls of the source. No cut-off for these calls is given here.",
  "data": [
    {"smiles": "Cc1cc(C)c(Nc2ccnc(Nc3ccc(C#N)cc3)n2)c(C)c1", "note": "[DAPIVIRINE]", "values": [
      {"measurement": "Ratio IC50", "setting": "[1]", "value": 0.8},
      {"measurement": "inhibition", "setting": "[2]", "value": "Active"},
      {"measurement": "Ratio IC50", "setting": "[3]", "value": 0.9},
      {"measurement": "Ratio IC50", "setting": "[4]", "value": 0.9},
      {"measurement": "inhibition (INH)", "setting": "[5]", "value": 90, "unit": "%"},
      {"measurement": "inhibition (INH)", "setting": "[6]", "value": 90, "unit": "%"},
      {"measurement": "Activity", "setting": "[7]", "value": "Non-toxic"},
      {"measurement": "inhibition in vivo at 22.5 µM", "setting": "[8]", "value": 78.6, "unit": "%"},
      {"measurement": "IC50", "setting": "[9]", "value": 0.9, "unit": "nM"},
      {"measurement": "IC50", "setting": "[10]", "value": 0.1, "unit": "nM"},
      {"measurement": "Ratio IC50", "setting": "[11]", "value": 0.9},
      {"measurement": "Ratio IC50", "setting": "[12]", "value": 1.6},
      {"measurement": "Ratio IC50", "setting": "[13]", "value": 63},
      {"measurement": "Selectivity Index", "setting": "[14]", "value": 1833},
      {"measurement": "Ratio IC50", "setting": "[15]", "value": 1},
      {"measurement": "Ratio IC50", "setting": "[16]", "value": 1},
      {"measurement": "IC50", "setting": "[17]", "value": 1.46, "unit": "nM"},
      {"measurement": "IC90", "setting": "[17]", "value": 10.2, "unit": "nM"},
      {"measurement": "Ratio IC50", "setting": "[18]", "value": 1.5},
      {"measurement": "Selectivity Index", "setting": "[19]", "value": 20400},
      {"measurement": "Ratio IC50", "setting": "[20]", "value": 0.7},
      {"measurement": "Ratio IC50", "setting": "[21]", "value": 18},
      {"measurement": "inhibition (INH)", "setting": "[22]", "value": 90, "unit": "%"},
      {"measurement": "IC50", "setting": "[23]", "value": 1, "unit": "nM"},
      {"measurement": "Ratio IC50", "setting": "[24]", "value": 3.1},
      {"measurement": "inhibition", "setting": "[25]", "value": "Active"},
      {"measurement": "Ratio IC50", "setting": "[26]", "value": 1}
    ]}
  ]
}
